Screening data: PubChem, The Scripps Research Institute Molecular Screening Center
Hits are enriched below; roughly 4.2% of the tested compounds scored in any of these assays.
TAAR1 antagonist: antagonists of human TAAR1; 360,000 compounds, 1.5% hits; inhibition, % at 3 µM; AID 624466; CHO RD-HGA16 TAAR1, Fluo-8 calcium fluorescence, antagonist;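 active = inhibition above a per-plate cutoff, the mean inhibition of test compounds on that plate plus 3 SD, cut at about 49% in these data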;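 also: 0% = DMSO plus EC80 beta-PEA response and 100% = DMSO alone without agonist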
Target sequence (Q96RJ0 whole entry, looked up): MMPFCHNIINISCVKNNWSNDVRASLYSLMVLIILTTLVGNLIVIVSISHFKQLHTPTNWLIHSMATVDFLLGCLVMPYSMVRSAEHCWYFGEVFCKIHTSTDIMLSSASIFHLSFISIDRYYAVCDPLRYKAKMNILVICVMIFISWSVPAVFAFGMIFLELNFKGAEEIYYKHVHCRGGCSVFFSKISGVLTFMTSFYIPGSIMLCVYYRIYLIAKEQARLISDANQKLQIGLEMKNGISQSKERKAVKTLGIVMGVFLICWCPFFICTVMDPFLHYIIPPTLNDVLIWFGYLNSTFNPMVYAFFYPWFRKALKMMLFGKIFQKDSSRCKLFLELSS
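Assay system: RD-HGA16 CHO cells with stable hTAAR1 and Gα16 / Reagent: EC80 β-phenethylamine stimulus / Doses: 3 µM, single point / Timing: dye loading 75 min at 37 °C, then 30 min room temperature / Measured by: Fluo-8 intracellular calcium dye fluorescence, real-time kinetic reads / Controls: vehicle wells and EC80 agonist wells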
OX1R antag-1: blocks the human orexin 1 receptor; CHO/OX1R cells, Fluo-8 calcium fluorescence, orexin A; inhibition, % at 5 µM; 330,000 compounds, 0.43% hits; AID 434989;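 active = inhibition above its plate's threshold, mean inhibition of all tested compounds on the plate plus 3 SD, cut at about 37% in these data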;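 also: 0% = orexin A challenge wells and 100% = SB-334867-A antagonist wells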
TAAR1 agonist: human TAAR1 agonism; CHO RD-HGA16 TAAR1, Fluo-8 calcium fluorescence; vehicle wells 0%, saturating PEA agonist 100%; activation, % at 3 µM; 360,000 compounds, 0.99% hits;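 active = activation above the mean activation of all test compounds in the run plus 3 SD, cut at about 38% in these data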
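Assay system: CHO-derived RD-HGA16 cells with stable Gα16 and human TAAR1; timing: 17-24 h seeding, 75 min 37 °C dye, 30 min RT; read-out: % activation from peak over basal fluorescence ratio, DMSO-to-PEA scaled; measured by: kinetic Fluo-8 calcium fluorescence; benchmarks: low control DMSO, high control PEA (EC100); doses: 3 µM single concentration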
GalR3 antagonist: blocks the human galanin receptor 3 | HEK293 GalR3-CNG cAMP membrane potential fluorescence; galR3 body fused to GalR1 C-terminus | inhibition, % at 3 µM | 360,000 compounds, 0.44% hits;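 active = inhibition above the screen-wide average plus 3 SD, cut at about 13% in these data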;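 also: forskolin and galanin both at EC90 stimulate the cells; cAMP rise reported by CNG channel membrane potential dye signal; 0% = forskolin plus galanin with DMSO and 100% = forskolin alone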
Target sequence (O60755 1-299 limits assumed): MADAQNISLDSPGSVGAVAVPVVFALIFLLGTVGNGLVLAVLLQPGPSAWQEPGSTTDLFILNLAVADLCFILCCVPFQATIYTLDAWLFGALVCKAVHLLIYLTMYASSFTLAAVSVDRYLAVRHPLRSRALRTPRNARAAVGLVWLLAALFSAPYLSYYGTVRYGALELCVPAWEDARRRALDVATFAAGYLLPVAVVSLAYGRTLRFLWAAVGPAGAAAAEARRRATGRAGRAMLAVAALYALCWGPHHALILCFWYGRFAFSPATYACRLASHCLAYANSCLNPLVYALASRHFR
CHO parental Ca: counter-screen: ATP calcium response change in parental CHO cells | parental CHO-K1, ATP-induced calcium, Fluo-8 fluorescence | inhibition, % at 5.6 µM | 330,000 compounds, 0.63% hits;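 active = inhibition above that plate's mean sample inhibition plus 3 SD, cut at about 26% in these data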;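 also: 0% = ATP-challenged DMSO wells and 100% = DMSO wells without ATP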
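Test system: parental CHO cells; detection: calcium-sensitive Fluo-8 fluorescence; evaluation: percent inhibition of calcium signal; also added: ATP as calcium-mobilizing challenge; repeats: one well per compound; control set: ATP-challenged DMSO wells low, unchallenged DMSO wells high; compound: single nominal dose of 5.6 µM per compound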
OX1R antag-2: antagonists of human orexin 1 receptor (OX1R) | O43613 | OX1R-expressing cells, FRET antagonist read-out | inhibition, % at 6.6 µM | 330,000 compounds, 1.8% hits | AID 485270; in the data active = inhibition mostly above about 38%, no sharp cut-off; inactive = mostly below about 40%;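 also: 0% = agonist challenge alone and 100% = reference antagonist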
Numbers without * were called inactive.

`O=C(Nc1nccs1)[C@@H]1CC=C[C@@H]2CCN(Cc3ccccc3)C(=O)[C@@H]21` gave TAAR1 antagonist 7, OX1R antag-1 6, TAAR1 agonist 14, GalR3 antagonist -2, CHO parental Ca -17 and OX1R antag-2 68*.
`Cc1nnc(N/N=C/c2ccc(-c3ccc(Br)cc3)o2)n1N` gave TAAR1 antagonist -5, OX1R antag-1 -18, TAAR1 agonist 2, GalR3 antagonist -3, CHO parental Ca -7 and OX1R antag-2 40*.
For CCN(C(=O)CSc1nc2ccc([N+](=O)[O-])cc2s1)C1CCS(=O)(=O)C1 (configuration not stated) the results were TAAR1 antagonist 1, OX1R antag-1 -5, TAAR1 agonist 2, GalR3 antagonist -5, CHO parental Ca -10 and OX1R antag-2 68*.
Screening Cc1ccc(/C=N/N(C)S(=O)(=O)c2ccc(C)cc2)cc1 returned TAAR1 antagonist -8, OX1R antag-1 -17, TAAR1 agonist 10, GalR3 antagonist -8, CHO parental Ca 51* and OX1R antag-2 10.
Cc1ccc(NC(=O)c2ccc(OC(=S)N3CCOCC3)cc2)cc1 was read as TAAR1 antagonist 3, OX1R antag-1 -17, TAAR1 agonist 9, GalR3 antagonist -1, CHO parental Ca -15 and OX1R antag-2 19.
Screening COc1ccc(N2CC(C(=O)N3CCN(c4ccccc4)CC3)CC2=O)cc1 (configuration not stated) returned TAAR1 antagonist -5, OX1R antag-1 -9, TAAR1 agonist -1, GalR3 antagonist -2, CHO parental Ca -7 and OX1R antag-2 9.
Screening Cc1ccc(N(CC(O)CN2CCOCC2)S(=O)(=O)c2ccc([N+](=O)[O-])cc2)cc1 (configuration not stated) returned TAAR1 antagonist 9, OX1R antag-1 -20, TAAR1 agonist 5, GalR3 antagonist -9, CHO parental Ca -21 and OX1R antag-2 38*.
Screening O=C(NCc1ccccc1)C(c1ccccc1F)n1c(=O)c(-c2ccco2)nc2ccccc21 (configuration not stated) returned TAAR1 antagonist -17, TAAR1 agonist 0 and GalR3 antagonist -7.
For CC(=O)Oc1c(I)cc(I)cc1C(=O)Nc1ccc(Cl)cc1 the results were TAAR1 antagonist 7, OX1R antag-1 9, TAAR1 agonist 3, GalR3 antagonist -5, CHO parental Ca 58* and OX1R antag-2 80*.
`Cc1nonc1CC(=O)N1CCc2c([nH]c3ccccc23)C1c1ccccc1F` (configuration not stated) gave TAAR1 antagonist 12, OX1R antag-1 -37, TAAR1 agonist 3, GalR3 antagonist -7, CHO parental Ca -14 and OX1R antag-2 19.
For C=CCn1c(N)c(C(=O)N2CCN(C)CC2)sc1=S the results were TAAR1 antagonist 1, OX1R antag-1 -14, TAAR1 agonist 4, GalR3 antagonist -7, CHO parental Ca -11 and OX1R antag-2 10.
O=C1C=C(Nc2ccc(F)cc2)c2ccccc2C1=O was read as TAAR1 antagonist -1, OX1R antag-1 -9, TAAR1 agonist 4, GalR3 antagonist -4, CHO parental Ca -3 and OX1R antag-2 50*.
For O=P(CCCO)(Cc1ccccc1)Cc1ccccc1 the results were TAAR1 antagonist -9, OX1R antag-1 -4, TAAR1 agonist -2, GalR3 antagonist -8, CHO parental Ca 9 and OX1R antag-2 10.
Screening CC(=O)Nc1ccc(S(=O)(=O)N(C)Cc2ccccc2)cc1 returned TAAR1 antagonist -6, OX1R antag-1 -1, TAAR1 agonist 6, GalR3 antagonist -3, CHO parental Ca 0 and OX1R antag-2 20.
Screening CC(C)C(NCC(=O)Nc1ccccc1C(=O)NC1CC1)c1ccccc1 (configuration not stated) returned TAAR1 antagonist 15, OX1R antag-1 16, TAAR1 agonist 7, GalR3 antagonist -1, CHO parental Ca -12 and OX1R antag-2 43*.
For Cc1csc(=O)n1CCC(=O)OCC(=O)Nc1ncc(Cl)cc1Cl the results were TAAR1 antagonist -14, OX1R antag-1 -15, TAAR1 agonist 2, GalR3 antagonist -3, CHO parental Ca -11 and OX1R antag-2 21.
`Cc1cccc(NC(=O)Cn2c(=O)oc3ccccc32)c1C` gave TAAR1 antagonist -23, OX1R antag-1 -21, TAAR1 agonist 2, GalR3 antagonist -11, CHO parental Ca -11 and OX1R antag-2 -2.
Screening c1ccc(COc2cccc(-c3cc4nc(NCCOc5ccccc5)ccn4n3)c2)cc1 returned TAAR1 antagonist 15, TAAR1 agonist 0 and GalR3 antagonist -6.
`CCN(CC)c1ccc(C(=O)NNC(=O)CNC(=O)c2ccco2)cc1` gave TAAR1 antagonist -24, TAAR1 agonist 2 and GalR3 antagonist -6.
`CC(C)(C)c1ccc(C(=O)NCC2CCCN2S(=O)(=O)c2ccccc2)cc1` (configuration not stated) gave TAAR1 antagonist 0, OX1R antag-1 -32, TAAR1 agonist 4, GalR3 antagonist -3, CHO parental Ca -15 and OX1R antag-2 23.
CCCCN(C(=O)c1cc(=O)[nH]c2ccccc12)c1c(N)n(CCC)c(=O)[nH]c1=O was read as OX1R antag-1 -19, CHO parental Ca -8 and OX1R antag-2 80*.
For O=C(CN1C(=O)/C(=C/c2ccccc2F)Sc2ccccc21)NCC1CCCO1 (configuration not stated) the results were TAAR1 antagonist 5, OX1R antag-1 22, TAAR1 agonist -1, GalR3 antagonist 2, CHO parental Ca -20 and OX1R antag-2 66*.
COc1cccc(N2CCN(c3nc(C)cc(C)c3C#N)CC2)c1 was read as TAAR1 antagonist 10, OX1R antag-1 -20, TAAR1 agonist 0, GalR3 antagonist -1, CHO parental Ca -11 and OX1R antag-2 -2.
For CCCS(=O)(=O)NCCc1cc2cc(C)c(C)cc2[nH]c1=O the results were TAAR1 antagonist -1, OX1R antag-1 -8, TAAR1 agonist 7, GalR3 antagonist -5, CHO parental Ca -12 and OX1R antag-2 18.
For Cc1ccc(S(=O)(=O)N2CCCC2C(=O)Nc2nc3ccccc3s2)cc1 (configuration not stated) the results were OX1R antag-1 1, CHO parental Ca -23 and OX1R antag-2 74*.
Screening O=C(Nc1ccccc1)c1ccc2nc(-c3ccco3)c(-c3ccco3)nc2c1 returned TAAR1 antagonist 0, OX1R antag-1 71*, TAAR1 agonist 1, GalR3 antagonist -1, CHO parental Ca -24 and OX1R antag-2 102*.
COc1ccc(-c2cc(NC=O)c3ncc(-c4ccc(C(C)=O)cc4)n3c2)cn1 was read as TAAR1 antagonist 53*, TAAR1 agonist 9 and GalR3 antagonist 2.
